Test results: ChEMBL document CHEMBL4257470, “Rational design and characterization of a DNA/HDAC dual-targeting inhibitor containing nitrogen mustard and 2-aminobenzamide moieties” (Medchemcomm, 2018)
Activity calls are given as the source filed them. The rule behind the calls is not given here.

Legend:
A-375 [1] = assay: Induction of apoptosis in human A375 cells assessed as necrotic cells at 16 uM after 72 hrs by Alexa Fluor 488 Annexin/propidium iodide staining-based flow cytometric analysis (reference value: 1.64%); assay type: functional
A-375 [2] = assay: Induction of apoptosis in human A375 cells assessed as late apoptotic cells at 8 uM after 72 hrs by Alexa Fluor 488 Annexin/propidium iodide staining-based flow cytometric analysis (reference value: 10.22%); assay type: functional
Histone deacetylase 2 = Histone deacetylase 2 (Homo sapiens, UniProt Q92769); assay: Inhibition of recombinant human HDAC2 using FLUOR DE LYS-Green as substrate after 1 hr by fluorescence assay
Chain of Histone deacetylase 2 (Q92769 whole entry): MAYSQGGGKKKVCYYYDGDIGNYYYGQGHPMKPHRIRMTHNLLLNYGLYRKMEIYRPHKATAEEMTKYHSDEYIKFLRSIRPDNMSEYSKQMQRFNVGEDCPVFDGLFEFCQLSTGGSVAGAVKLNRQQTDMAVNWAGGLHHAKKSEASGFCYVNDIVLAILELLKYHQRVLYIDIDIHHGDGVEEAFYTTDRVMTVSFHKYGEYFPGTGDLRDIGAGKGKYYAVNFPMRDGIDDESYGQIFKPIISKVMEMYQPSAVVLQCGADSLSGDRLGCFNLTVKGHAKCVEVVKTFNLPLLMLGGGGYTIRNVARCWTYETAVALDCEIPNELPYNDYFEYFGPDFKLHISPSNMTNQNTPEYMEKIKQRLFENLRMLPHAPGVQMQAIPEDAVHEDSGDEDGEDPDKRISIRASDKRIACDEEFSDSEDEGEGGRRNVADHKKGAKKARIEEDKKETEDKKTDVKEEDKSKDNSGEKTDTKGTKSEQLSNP
Procedure, shortened: (§1)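 Enzyme preincubated with a concentration series of inhibitor; Fluor de Lys-Green substrate equilibrated at 37 °C for 5 min, then added to start the reaction. Incubated 1 h at 37 °C, stopped with developer for 10 min at 25 °C, fluorescence read at ex 360/em 460 nm. Activity taken as percent of control; IC50 by regression of dose–inhibition data.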

[3] = biological target: Histone deacetylase (Homo sapiens) (UniProt Q13547+O15379+Q9UBN7+Q92769+Q9UQL6+Q8WUI4+Q9BY41+Q96DB2+P56524+Q9UKV0+Q969S8); assay: Inhibition of HDAC in human HeLa cell nuclear extracts at 0.1 to 10000 uM using FLUOR DE LYS-Green as substrate after 1 hr by fluorescence assay; assay type: protein assay; procedure, shortened: as §1
A-375 [4] = assay: Induction of apoptosis in human A375 cells assessed as necrotic cells at 8 uM after 72 hrs by Alexa Fluor 488 Annexin/propidium iodide staining-based flow cytometric analysis (reference value: 1.64%); assay type: functional
Histone deacetylase 1 = Histone deacetylase 1 (Homo sapiens, UniProt Q13547); assay: Inhibition of recombinant human HDAC1 using FLUOR DE LYS SIRT1 deacetylase substrate after 1 hr by fluorescence assay
Chain of Histone deacetylase 1 (Q13547 whole entry, canonical isoform): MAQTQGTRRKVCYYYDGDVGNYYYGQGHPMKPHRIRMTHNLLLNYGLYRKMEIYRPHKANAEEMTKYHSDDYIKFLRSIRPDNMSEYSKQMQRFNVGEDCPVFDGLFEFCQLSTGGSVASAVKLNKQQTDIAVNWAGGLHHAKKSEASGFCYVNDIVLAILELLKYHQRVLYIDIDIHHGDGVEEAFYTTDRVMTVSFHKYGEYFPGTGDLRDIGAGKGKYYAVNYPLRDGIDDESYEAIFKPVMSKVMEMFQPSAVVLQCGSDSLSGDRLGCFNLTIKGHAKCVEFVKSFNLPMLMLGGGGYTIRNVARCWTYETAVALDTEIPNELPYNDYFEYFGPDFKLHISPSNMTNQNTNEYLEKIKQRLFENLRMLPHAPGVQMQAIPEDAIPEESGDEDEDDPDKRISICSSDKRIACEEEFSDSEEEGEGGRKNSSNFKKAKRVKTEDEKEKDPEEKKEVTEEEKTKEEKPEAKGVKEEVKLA
Procedure, shortened: (§2)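 Each isoform kit run with the enzyme preincubated with a concentration series of inhibitor, and substrate added after 5 min equilibration at 37 °C. Reaction ran 1 h at 37 °C, was stopped with developer for 10 min at 25 °C, and fluorescence was read at ex 360/em 460 nm. Activity taken as percent of control; IC50 by regression of dose–inhibition data.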

A-375 [5] = assay: Anticlonogenic activity against human A375 cells after 7 days by crystal violet staining based assay; assay type: functional, cell-based
Procedure, shortened: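 A375 cells seeded at 3000 per well, treated after 24 h with compound or DMSO; after 7 days colonies fixed in 3.7% formaldehyde and stained with 0.1% crystal violet.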

[6] = biological target: Histone deacetylase 3/NCoR1 (Homo sapiens, UniProt O15379); assay: Inhibition of recombinant human HDAC3/NCOR1 using FLUOR DE LYS SIRT1 deacetylase substrate after 1 hr by fluorescence assay; assay type: protein-complex assay; procedure, shortened: as §2
Chain of Histone deacetylase 3/NCoR1 (O15379 whole entry): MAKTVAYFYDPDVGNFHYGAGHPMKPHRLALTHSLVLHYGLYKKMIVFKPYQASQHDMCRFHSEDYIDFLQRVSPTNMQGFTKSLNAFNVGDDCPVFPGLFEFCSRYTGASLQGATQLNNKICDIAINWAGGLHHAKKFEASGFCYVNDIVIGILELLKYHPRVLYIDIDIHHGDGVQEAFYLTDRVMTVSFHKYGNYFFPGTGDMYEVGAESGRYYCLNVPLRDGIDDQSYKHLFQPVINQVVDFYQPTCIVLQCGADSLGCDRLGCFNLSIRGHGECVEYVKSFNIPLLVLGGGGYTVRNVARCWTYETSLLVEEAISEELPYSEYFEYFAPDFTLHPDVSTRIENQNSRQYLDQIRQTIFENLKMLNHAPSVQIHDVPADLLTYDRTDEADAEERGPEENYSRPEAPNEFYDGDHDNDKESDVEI
Chain of Histone deacetylase 3/NCoR1 (O75376 whole entry, further chain): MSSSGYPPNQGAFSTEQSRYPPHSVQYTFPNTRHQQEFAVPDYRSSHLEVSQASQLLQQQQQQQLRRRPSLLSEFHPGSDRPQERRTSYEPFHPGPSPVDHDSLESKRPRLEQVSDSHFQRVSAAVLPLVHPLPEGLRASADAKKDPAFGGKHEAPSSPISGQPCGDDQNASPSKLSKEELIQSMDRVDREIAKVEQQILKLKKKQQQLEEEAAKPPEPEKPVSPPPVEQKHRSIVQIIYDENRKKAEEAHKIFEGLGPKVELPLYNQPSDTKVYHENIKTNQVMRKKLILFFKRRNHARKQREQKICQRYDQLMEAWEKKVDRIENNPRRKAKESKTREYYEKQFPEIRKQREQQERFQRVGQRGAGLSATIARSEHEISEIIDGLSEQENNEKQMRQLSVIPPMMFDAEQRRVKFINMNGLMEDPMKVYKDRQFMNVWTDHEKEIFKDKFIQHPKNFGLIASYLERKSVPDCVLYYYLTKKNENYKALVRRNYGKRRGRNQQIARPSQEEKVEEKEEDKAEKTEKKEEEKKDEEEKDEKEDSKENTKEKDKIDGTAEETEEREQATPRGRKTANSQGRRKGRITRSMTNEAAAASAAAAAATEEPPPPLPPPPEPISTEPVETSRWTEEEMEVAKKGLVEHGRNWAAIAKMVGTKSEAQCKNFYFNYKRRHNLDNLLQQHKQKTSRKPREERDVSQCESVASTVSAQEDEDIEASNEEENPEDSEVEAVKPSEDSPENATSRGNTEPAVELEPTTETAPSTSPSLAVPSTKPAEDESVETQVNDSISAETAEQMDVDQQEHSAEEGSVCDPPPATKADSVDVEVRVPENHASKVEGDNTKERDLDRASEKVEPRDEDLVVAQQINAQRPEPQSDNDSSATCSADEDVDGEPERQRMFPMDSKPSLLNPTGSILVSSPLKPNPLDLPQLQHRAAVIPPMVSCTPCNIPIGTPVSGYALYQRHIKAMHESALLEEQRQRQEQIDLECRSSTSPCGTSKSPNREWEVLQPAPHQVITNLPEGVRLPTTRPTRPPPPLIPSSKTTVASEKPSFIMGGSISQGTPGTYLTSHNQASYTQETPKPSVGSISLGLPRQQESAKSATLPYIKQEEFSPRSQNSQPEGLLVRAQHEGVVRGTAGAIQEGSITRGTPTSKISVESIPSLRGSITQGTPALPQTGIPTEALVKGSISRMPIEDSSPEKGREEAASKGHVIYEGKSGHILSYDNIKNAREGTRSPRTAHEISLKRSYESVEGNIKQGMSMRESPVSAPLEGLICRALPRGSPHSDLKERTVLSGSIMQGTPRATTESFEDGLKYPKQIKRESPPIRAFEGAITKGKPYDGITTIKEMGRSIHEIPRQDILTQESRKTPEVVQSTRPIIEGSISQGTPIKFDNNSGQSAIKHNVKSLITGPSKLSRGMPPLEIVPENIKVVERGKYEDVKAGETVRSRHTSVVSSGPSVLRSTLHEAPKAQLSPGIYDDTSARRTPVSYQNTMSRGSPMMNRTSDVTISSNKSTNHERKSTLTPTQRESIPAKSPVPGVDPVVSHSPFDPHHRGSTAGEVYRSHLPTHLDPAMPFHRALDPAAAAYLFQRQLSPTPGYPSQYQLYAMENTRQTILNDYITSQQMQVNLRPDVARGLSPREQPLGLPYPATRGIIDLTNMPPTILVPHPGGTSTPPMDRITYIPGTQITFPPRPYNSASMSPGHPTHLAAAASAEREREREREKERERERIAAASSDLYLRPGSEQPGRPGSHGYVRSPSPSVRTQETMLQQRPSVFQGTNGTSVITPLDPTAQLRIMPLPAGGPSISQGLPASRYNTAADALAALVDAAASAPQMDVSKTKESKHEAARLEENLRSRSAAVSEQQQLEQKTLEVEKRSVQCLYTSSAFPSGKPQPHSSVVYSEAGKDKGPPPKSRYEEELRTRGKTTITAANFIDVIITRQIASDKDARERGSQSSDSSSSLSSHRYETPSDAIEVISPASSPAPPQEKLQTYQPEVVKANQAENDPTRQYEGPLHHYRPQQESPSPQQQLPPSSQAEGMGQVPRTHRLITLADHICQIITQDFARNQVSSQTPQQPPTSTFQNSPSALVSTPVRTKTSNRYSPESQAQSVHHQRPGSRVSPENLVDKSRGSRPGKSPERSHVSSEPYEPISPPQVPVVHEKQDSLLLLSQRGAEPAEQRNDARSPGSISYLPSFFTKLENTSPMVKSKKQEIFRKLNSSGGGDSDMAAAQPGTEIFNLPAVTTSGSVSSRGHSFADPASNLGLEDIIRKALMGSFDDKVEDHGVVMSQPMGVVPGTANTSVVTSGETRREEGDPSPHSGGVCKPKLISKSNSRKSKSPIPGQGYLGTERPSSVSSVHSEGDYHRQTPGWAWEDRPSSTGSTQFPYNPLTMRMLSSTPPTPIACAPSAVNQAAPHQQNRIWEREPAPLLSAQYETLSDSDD

Histone deacetylase 8 = biological target: T1, Histone deacetylase 8 (Homo sapiens, UniProt Q9BY41); assay: Inhibition of recombinant human HDAC8 using FLUOR DE LYS as substrate after 1 hr by fluorescence assay; procedure, shortened: as §2
T1 sequence (Q9BY41 whole entry): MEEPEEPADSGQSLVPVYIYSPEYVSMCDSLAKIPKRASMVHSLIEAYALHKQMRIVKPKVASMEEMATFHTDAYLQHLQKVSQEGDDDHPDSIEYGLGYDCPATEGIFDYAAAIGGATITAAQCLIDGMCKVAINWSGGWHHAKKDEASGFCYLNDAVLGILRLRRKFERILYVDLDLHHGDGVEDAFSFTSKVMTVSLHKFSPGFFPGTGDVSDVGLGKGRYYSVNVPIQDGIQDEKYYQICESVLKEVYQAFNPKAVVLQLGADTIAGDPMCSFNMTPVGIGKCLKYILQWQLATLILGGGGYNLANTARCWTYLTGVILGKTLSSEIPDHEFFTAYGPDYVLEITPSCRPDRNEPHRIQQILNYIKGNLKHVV

A-375 [7] = assay: Antiproliferative activity against human A375 cells after 72 hrs CCK8 assay; assay type: functional, cell-based; settings: A-375, 72 h
A-375 [8] = assay: Induction of apoptosis in human A375 cells assessed as late apoptotic cells at 2 uM after 72 hrs by Alexa Fluor 488 Annexin/propidium iodide staining-based flow cytometric analysis (reference value: 10.22%); assay type: functional
SMMC-7721 = assay: Antiproliferative activity against human SMMC7721 cells after 72 hrs CCK8 assay; assay type: functional, cell-based; settings: SMMC-7721, 72 h
Procedure, shortened: (§3)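 Cells grown in RPMI1640 with 10% FBS, 1% penicillin/streptomycin, 37 °C, 5% CO2; log-phase cells seeded 3000–4000 per well, dosed after 12 h with a concentration series or solvent control for 72 h. CCK-8 added for 1 h, absorbance at 450 nm; IC50 from percent growth versus untreated control; mean of three experiments.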

A549 = assay: Antiproliferative activity against human A549 cells after 72 hrs CCK8 assay; assay type: functional, cell-based; settings: A549, 72 h
A-375 [9] = assay: Cell cycle arrest in human A375 cells assessed as accumulation at G2/M phase at 8 uM after 72 hrs by propidium iodide/RNase staining based flow cytometric analysis relative to control; assay type: functional
Procedure, shortened: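 A375 cells (1.6 × 10^5 per well) plated 12 h, then treated with compound or DMSO for 72 h. Cells fixed overnight in 70% ethanol in phosphate buffer at –20 °C, stained 30 min at room temperature with RNase:PI (1:9). DNA content read by flow cytometry.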

[10] = Induction of DNA damage in human A375 cells assessed as phosphorylation of H2AX at Ser139 residues at 8 uM after 48 hrs relative to control; assay type: functional
Procedure, shortened: (§4)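 A375 cells seeded 7000 per well, treated next day for 48 h. Whole-cell γH2AX (Ser139) immunoassay read by absorbance, normalised to cell number and expressed as percent of untreated control; mean ± SD, n = 3; t-test.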

A-375 [11] = assay: Induction of apoptosis in human A375 cells assessed as viable cells at 8 uM after 72 hrs by Alexa Fluor 488 Annexin/propidium iodide staining-based flow cytometric analysis (reference value: 86.07%); assay type: functional; settings: A-375, 72 h, read-out: Activity
[12] = biological target: T2, Protein deacetylase HDAC6 (Homo sapiens, UniProt Q9UBN7); assay: Inhibition of recombinant human HDAC6 using FLUOR DE LYS SIRT1, deacetylase as substrate after 1 hr by fluorescence assay; procedure, shortened: as §2
T2 sequence (Q9UBN7 whole entry): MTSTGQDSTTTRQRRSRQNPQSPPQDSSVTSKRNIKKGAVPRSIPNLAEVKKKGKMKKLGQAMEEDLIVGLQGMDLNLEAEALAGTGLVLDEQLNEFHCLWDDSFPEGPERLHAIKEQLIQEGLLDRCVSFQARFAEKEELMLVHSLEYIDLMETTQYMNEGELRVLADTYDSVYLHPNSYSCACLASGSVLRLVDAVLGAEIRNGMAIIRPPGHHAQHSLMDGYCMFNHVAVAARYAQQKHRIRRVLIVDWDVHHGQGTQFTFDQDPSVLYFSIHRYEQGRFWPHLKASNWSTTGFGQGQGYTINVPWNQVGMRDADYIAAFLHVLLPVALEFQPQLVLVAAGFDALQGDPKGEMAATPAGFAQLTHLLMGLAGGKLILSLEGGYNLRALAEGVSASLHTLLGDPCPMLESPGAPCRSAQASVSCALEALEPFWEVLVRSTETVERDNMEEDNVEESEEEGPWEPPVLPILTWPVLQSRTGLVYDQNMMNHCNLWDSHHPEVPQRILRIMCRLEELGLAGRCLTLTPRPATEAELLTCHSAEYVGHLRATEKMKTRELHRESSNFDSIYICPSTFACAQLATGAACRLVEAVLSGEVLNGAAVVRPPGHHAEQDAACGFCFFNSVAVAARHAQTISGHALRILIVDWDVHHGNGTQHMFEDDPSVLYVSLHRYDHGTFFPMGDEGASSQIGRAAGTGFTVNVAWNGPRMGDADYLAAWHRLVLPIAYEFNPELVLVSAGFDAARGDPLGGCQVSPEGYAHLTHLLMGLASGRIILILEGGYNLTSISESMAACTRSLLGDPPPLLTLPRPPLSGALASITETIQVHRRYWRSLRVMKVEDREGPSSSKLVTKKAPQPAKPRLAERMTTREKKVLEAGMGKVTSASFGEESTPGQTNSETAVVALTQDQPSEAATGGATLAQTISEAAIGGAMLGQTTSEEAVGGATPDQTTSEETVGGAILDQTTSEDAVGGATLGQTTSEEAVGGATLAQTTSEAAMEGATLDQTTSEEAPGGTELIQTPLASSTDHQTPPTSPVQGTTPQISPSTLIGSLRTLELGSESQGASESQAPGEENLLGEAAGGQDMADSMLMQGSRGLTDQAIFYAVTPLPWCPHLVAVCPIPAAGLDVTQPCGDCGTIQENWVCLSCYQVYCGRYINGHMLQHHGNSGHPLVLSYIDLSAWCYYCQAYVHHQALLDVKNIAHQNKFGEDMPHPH

A-375 [13] = assay: Induction of apoptosis in human A375 cells after 72 hrs by Alexa Fluor 488 Annexin/propidium iodide staining-based flow cytometric analysis; assay type: functional, cell-based
A-375 [14] = assay: Induction of apoptosis in human A375 cells assessed as necrotic cells at 2 uM after 72 hrs by Alexa Fluor 488 Annexin/propidium iodide staining-based flow cytometric analysis (reference value: 1.64%); assay type: functional
A-375 [15] = assay: Induction of apoptosis in human A375 cells assessed as viable cells at 2 uM after 72 hrs by Alexa Fluor 488 Annexin/propidium iodide staining-based flow cytometric analysis (reference value: 86.07%); assay type: functional; settings: A-375, 72 h, read-out: Activity
[16] = Induction of DNA damage in human A375 cells assessed as phosphorylation of H2AX at Ser139 residues at 16 uM after 48 hrs relative to control; assay type: functional; procedure, shortened: as §4
HepG2 = assay: Antiproliferative activity against human HepG2 cells after 72 hrs CCK8 assay; assay type: functional, cell-based; settings: HepG2, 72 h
A-375 [17] = assay: Induction of apoptosis in human A375 cells assessed as early apoptotic cells at 2 uM after 72 hrs by Alexa Fluor 488 Annexin/propidium iodide staining-based flow cytometric analysis (reference value: 2.07%); assay type: functional
A-375 [18] = assay: Induction of apoptosis in human A375 cells assessed as viable cells at 16 uM after 72 hrs by Alexa Fluor 488 Annexin/propidium iodide staining-based flow cytometric analysis (reference value: 86.07%); assay type: functional; settings: A-375, 72 h, read-out: Activity
NCI-H1299 = assay: Antiproliferative activity against human H1299 cells after 72 hrs CCK8 assay; assay type: functional, cell-based; settings: NCI-H1299, 72 h
NCI-H460 = assay: Antiproliferative activity against human H460 cells after 72 hrs CCK8 assay; assay type: functional, cell-based; settings: NCI-H460, 72 h; procedure, shortened: as §3
A-375 [19] = assay: Induction of apoptosis in human A375 cells assessed as early apoptotic cells at 16 uM after 72 hrs by Alexa Fluor 488 Annexin/propidium iodide staining-based flow cytometric analysis (reference value: 2.07%); assay type: functional
A-375 [20] = assay: Induction of apoptosis in human A375 cells assessed as late apoptotic cells at 16 uM after 72 hrs by Alexa Fluor 488 Annexin/propidium iodide staining-based flow cytometric analysis (reference value: 10.22%); assay type: functional
A-375 [21] = assay: Induction of apoptosis in human A375 cells assessed as early apoptotic cells at 8 uM after 72 hrs by Alexa Fluor 488 Annexin/propidium iodide staining-based flow cytometric analysis (reference value: 2.07%); assay type: functional

SMILES | Activity (A-375 [1]) [%] | Activity (A-375 [2]) [%] | Activity (A-375 [4]) [%] | Activity (A-375 [8]) [%] | IC50 (SMMC-7721) [µM] | Activity (A-375 [9]) [%] | Activity [10] [%] | viability at 8 µM (A-375 [11]) [%] | Activity (A-375 [14]) [%] | viability at 2 µM (A-375 [15]) [%] | Activity [16] [%] | Activity (A-375 [17]) [%] | viability at 16 µM (A-375 [18]) [%] | IC50 (NCI-H1299) [µM] | IC50 (NCI-H460) [µM] | Activity (A-375 [19]) [%] | Activity (A-375 [20]) [%] | Activity (A-375 [21]) [%] | also measured
Nc1ccccc1NC(=O)CCCc1ccc(N(CCCl)CCCl)cc1 | 3.78 | 42.54 | 12.05 | 11.63 | 4 | 79.2 | 159 | 38 | 2.77 | 79.8 | 213.3 | 5.76 | 35.2 | 5.5 | 3.1 | 12.31 | 48.69 | 7.39 | IC50 (Histone deacetylase 2): 32.9 µM; inhibition [3]: Active; IC50 (Histone deacetylase 1): > 160 µM; Activity (A-375 [5]): Dose-dependent effect; IC50 [6]: 9.52 µM; IC50 (Histone deacetylase 8): 75.2 µM; IC50 (A-375 [7]): 6.1 µM; IC50 (A549): 6.2 µM; IC50 [12]: > 160 µM; Activity (A-375 [13]): Dose-dependent effect; IC50 (HepG2): 14.2 µM
O=C(O)CCCc1ccc(N(CCCl)CCCl)cc1 [CHLORAMBUCIL] | 6.44 | 8.41 | 2.34 | 6.95 | 163 | 47.6 | 128.9 | 87.1 | 1.36 | 90.1 | 128.6 | 1.62 | 71.1 | 116 | 28.9 | 4.21 | 18.21 | 2.11 | 
CC(=O)Nc1ccc(C(=O)Nc2ccccc2N)cc1 [TACEDINALINE] | 1.01 | 9.09 | 0.71 | 11.03 | 16.9 | 10.8 | 104.5 | 70.4 | 1.04 | 78.4 | 118.8 | 9.54 | 36 |  | 9.7 | 36.31 | 26.71 | 19.04 | 
